Results as given in ChEMBL document CHEMBL4689842, “EUbOPEN Chemogenomics Library wave 1” (2021).

Test system: U2OS
Experiment: Multiplex assay against U2OS
Assay type: toxicity, cell-based
Conditions: human
Procedure, shortened: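 Cells were classed with CellPathfinder machine-learning gating, first as Hoechst high-intensity objects or normal cells, then (normal cells) as healthy, pyknosed or fragmented nuclei, and finally (pyknosed cells) as mitotic or apoptotic. Staining of live cells at seeding used Hoechst33342, BioTracker Green Microtubule Cytoskeleton Dye, MitoTracker Red and Annexin V Alexa Fluor 680, with imaging on a CQ1 microscope at 37°C and 5% CO2 after compound addition. Tubulin, mitochondrial-mass and membrane-permeability phenotypes are per cents of healthy-nucleus cells.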

[1] = 12 h, 1 µM, compound concentration 1 uM, replicate 1
[2] = 12 h, 1 µM, compound concentration 1 uM, replicate 2
[3] = 12 h, 10 µM, compound concentration 10 uM, replicate 1
[4] = 12 h, 10 µM, compound concentration 10 uM, replicate 2
[5] = 24 h, 1 µM, compound concentration 1 uM, replicate 1
[6] = 24 h, 1 µM, compound concentration 1 uM, replicate 2
[7] = 24 h, 10 µM, compound concentration 10 uM, replicate 1
[8] = 24 h, 10 µM, compound concentration 10 uM, replicate 2
[9] = 48 h, 1 µM, compound concentration 1 uM, replicate 1
[10] = 48 h, 1 µM, compound concentration 1 uM, replicate 2
[11] = 48 h, 10 µM, compound concentration 10 uM, replicate 1
[12] = 48 h, 10 µM, compound concentration 10 uM, replicate 2

C[C@]12CC[C@@H]3c4ccc(O)cc4CC[C@H]3[C@@H]1CC[C@@H]2O [ESTRADIOL]
Population Apoptotic (%) [1]: 11% | Population Fragmented Nuclei (%) [1]: 8% | Population Healthy Nuclei (%) [1]: 82% | Population Hoechst High Intensity Objects (%) [1]: 7% | Population Membrane Permeable-Phenotype (%) [1]: 10% | Population Mitochondria Different-Phenotype (%) [1]: 9% | Population Mitotic Cells (%) [1]: 88% | Population Normal (%) [1]: 92% | Population Pyknosed Nuclei (%) [1]: 8% | Population Tubulin-Different-Phenotype (%) [1]: 12% | Total Cell Count [1]: 138 | Population Apoptotic (%) [2]: 50% | Population Healthy Nuclei (%) [2]: 86% | Population Hoechst High Intensity Objects (%) [2]: 5% | Population Membrane Permeable-Phenotype (%) [2]: 4% | Population Mitochondria Different-Phenotype (%) [2]: 8% | Population Mitotic Cells (%) [2]: 50% | Population Normal (%) [2]: 94% | Population Pyknosed Nuclei (%) [2]: 5% | Population Tubulin-Different-Phenotype (%) [2]: 14% | Total Cell Count [2]: 80 | Population Apoptotic (%) [3]: 30% | Population Fragmented Nuclei (%) [3]: 5% | Population Healthy Nuclei (%) [3]: 82% | Population Hoechst High Intensity Objects (%) [3]: 4% | Population Membrane Permeable-Phenotype (%) [3]: 6% | Population Mitochondria Different-Phenotype (%) [3]: 7% | Population Mitotic Cells (%) [3]: 70% | Population Normal (%) [3]: 95% | Population Pyknosed Nuclei (%) [3]: 11% | Population Tubulin-Different-Phenotype (%) [3]: 14% | Total Cell Count [3]: 113 | Population Apoptotic (%) [4]: 25% | Population Fragmented Nuclei (%) [4]: 9% | Population Healthy Nuclei (%) [4]: 77% | Population Hoechst High Intensity Objects (%) [4]: 8% | Population Membrane Permeable-Phenotype (%) [4]: 4% | Population Mitochondria Different-Phenotype (%) [4]: 12% | Population Mitotic Cells (%) [4]: 75% | Population Normal (%) [4]: 91% | Population Pyknosed Nuclei (%) [4]: 12% | Population Tubulin-Different-Phenotype (%) [4]: 25% | Total Cell Count [4]: 76 | Population Apoptotic (%) [5]: 0% | Population Fragmented Nuclei (%) [5]: 7% | Population Healthy Nuclei (%) [5]: 87% | Population Hoechst High Intensity Objects (%) [5]: 5% | Population Membrane Permeable-Phenotype (%) [5]: 6% | Population Mitochondria Different-Phenotype (%) [5]: 6% | Population Mitotic Cells (%) [5]: 100% | Population Normal (%) [5]: 94% | Population Pyknosed Nuclei (%) [5]: 5% | Population Tubulin-Different-Phenotype (%) [5]: 15% | Total Cell Count [5]: 140 | Population Apoptotic (%) [6]: 50% | Population Fragmented Nuclei (%) [6]: 4% | Population Healthy Nuclei (%) [6]: 89% | Population Hoechst High Intensity Objects (%) [6]: 3% | Population Membrane Permeable-Phenotype (%) [6]: 4% | Population Mitochondria Different-Phenotype (%) [6]: 9% | Population Mitotic Cells (%) [6]: 50% | Population Normal (%) [6]: 96% | Population Pyknosed Nuclei (%) [6]: 6% | Population Tubulin-Different-Phenotype (%) [6]: 14% | Total Cell Count [6]: 82 | Population Apoptotic (%) [7]: 21% | Population Fragmented Nuclei (%) [7]: 7% | Population Healthy Nuclei (%) [7]: 79% | Population Membrane Permeable-Phenotype (%) [7]: 2% | Population Mitotic Cells (%) [7]: 78% | Population Pyknosed Nuclei (%) [7]: 12% | Population Tubulin-Different-Phenotype (%) [7]: 12% | Total Cell Count [7]: 140 | Population Apoptotic (%) [8]: 30% | Population Fragmented Nuclei (%) [8]: 18% | Population Healthy Nuclei (%) [8]: 68% | Population Hoechst High Intensity Objects (%) [8]: 3% | Population Membrane Permeable-Phenotype (%) [8]: 5% | Population Mitochondria Different-Phenotype (%) [8]: 11% | Population Mitotic Cells (%) [8]: 70% | Population Normal (%) [8]: 96% | Population Pyknosed Nuclei (%) [8]: 13% | Population Tubulin-Different-Phenotype (%) [8]: 43% | Population Apoptotic (%) [9]: 31% | Population Hoechst High Intensity Objects (%) [9]: 1% | Population Membrane Permeable-Phenotype (%) [9]: 2% | Population Mitotic Cells (%) [9]: 68% | Population Normal (%) [9]: 98% | Population Tubulin-Different-Phenotype (%) [9]: 15% | Total Cell Count [9]: 138 | Population Apoptotic (%) [10]: 18% | Population Fragmented Nuclei (%) [10]: 5% | Population Healthy Nuclei (%) [10]: 86% | Population Hoechst High Intensity Objects (%) [10]: 2% | Population Membrane Permeable-Phenotype (%) [10]: 12% | Population Mitochondria Different-Phenotype (%) [10]: 14% | Population Mitotic Cells (%) [10]: 81% | Population Normal (%) [10]: 97% | Population Pyknosed Nuclei (%) [10]: 7% | Population Tubulin-Different-Phenotype (%) [10]: 17% | Total Cell Count [10]: 90 | Population Apoptotic (%) [11]: 34% | Population Fragmented Nuclei (%) [11]: 8% | Population Healthy Nuclei (%) [11]: 81% | Population Membrane Permeable-Phenotype (%) [11]: 2% | Population Mitochondria Different-Phenotype (%) [11]: 19% | Population Mitotic Cells (%) [11]: 65% | Population Tubulin-Different-Phenotype (%) [11]: 12% | Population Apoptotic (%) [12]: 72% | Population Fragmented Nuclei (%) [12]: 13% | Population Healthy Nuclei (%) [12]: 76% | Population Hoechst High Intensity Objects (%) [12]: 2% | Population Membrane Permeable-Phenotype (%) [12]: 17% | Population Mitochondria Different-Phenotype (%) [12]: 13% | Population Mitotic Cells (%) [12]: 27% | Population Normal (%) [12]: 97% | Population Pyknosed Nuclei (%) [12]: 10% | Population Tubulin-Different-Phenotype (%) [12]: 57% | Total Cell Count [12]: 157
